# Bioassay records: PubChem, several laboratories
# Sampled rows, rich in hits. Any-hit rate of the full collection: about 3.4%.
# TRPML3 agonist: human mucolipin-3 channel agonism; HEK293 TRPML3-YFP, Fluo-8 calcium fluorescence; 100% = the carbachol control signal; activation, % at 3 µM; hit rate 0.29% among 220,000;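 active means activation above its plate's cutoff, the mean activation of the plate's test wells plus 3 SD, cut at about 12% in these data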;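 further: 0% = DMSO only wells and 100% = carbachol wells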
#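 Test system – HEK293 line with stable expression of human TRPML3-YFP channel · Control set – carbachol 87 µM final as high control (100%), DMSO as low control (0%) · Signal – Fluo-8 calcium dye fluorescence, ex 470-495, em 515-575 nm · Incubation – 1-h 37 °C dye load, 5-s basal, 120-s post-compound reads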
# TAAR1 antagonist: antagonists of human TAAR1; inhibition, % at 3 µM; Q96RJ0; CHO RD-HGA16 TAAR1, Fluo-8 calcium fluorescence, antagonist; hit rate 1.5% among 360,000;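 active means inhibition above a per-plate cutoff, the mean inhibition of test compounds on that plate plus 3 SD, cut at about 49% in these data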;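 further: 0% = DMSO plus EC80 beta-PEA response and 100% = DMSO alone without agonist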
# Target sequence (Q96RJ0 whole entry, looked up): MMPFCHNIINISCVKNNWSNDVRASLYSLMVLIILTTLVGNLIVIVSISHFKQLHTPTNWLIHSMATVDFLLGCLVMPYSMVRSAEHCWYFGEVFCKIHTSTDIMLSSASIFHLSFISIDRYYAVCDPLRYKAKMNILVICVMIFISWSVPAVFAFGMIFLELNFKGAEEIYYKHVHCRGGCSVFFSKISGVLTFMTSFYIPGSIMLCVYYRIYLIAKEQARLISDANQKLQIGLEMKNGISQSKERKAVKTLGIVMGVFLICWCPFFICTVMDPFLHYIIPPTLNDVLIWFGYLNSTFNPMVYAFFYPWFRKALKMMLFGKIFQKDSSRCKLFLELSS
#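 Test system – hTAAR1-expressing CHO RD-HGA16 cells, Gα16-coupled · Reagent – β-PEA at EC80 concentration, post-compound challenge · Compound dosing – 3 µM, single point · Timing – 140 s kinetic read after compound, 140 s after agonist · Detection – Fluo-8 intracellular calcium dye fluorescence, real-time kinetic reads · Control set – DMSO and EC80 PEA controls · Repeats – n of 1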
# GPR7 antagonist: antagonists of human GPR7 (neuropeptides B/W receptor 1); P48145; GPR7-expressing cells, fluorescence antagonist assay; inhibition, % at 4.4 µM; hit rate 1.1% among 290,000; in the data active means inhibition above about 16%, passing the limit was not always enough;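 further: cells stimulated with the agonist NPW; 0% = agonist with vehicle and 100% = vehicle without agonist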
# Target sequence (P48145 whole entry, looked up): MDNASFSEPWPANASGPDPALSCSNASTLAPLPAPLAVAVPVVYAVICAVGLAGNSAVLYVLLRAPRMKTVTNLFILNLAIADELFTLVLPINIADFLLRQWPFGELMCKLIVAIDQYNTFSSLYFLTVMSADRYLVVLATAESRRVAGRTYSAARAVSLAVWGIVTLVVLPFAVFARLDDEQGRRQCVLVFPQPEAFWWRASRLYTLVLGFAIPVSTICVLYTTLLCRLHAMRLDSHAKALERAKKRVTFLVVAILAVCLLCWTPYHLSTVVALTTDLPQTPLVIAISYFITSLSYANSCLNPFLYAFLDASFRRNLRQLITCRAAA
# LANA-H2A inh: blocks KSHV LANA binding to histone H2A/H2B; Q9QR71; cell-free LANA-H2A/H2B peptide, fluorescence polarization; inhibition, % (test concentration not listed); hit rate 0.6% among 320,000; AID 2629; in the data active means inhibition mostly above about 10%, no sharp cut-off; inactive means mostly below about 6.7%
# zfTRPN1 agonist: zebrafish TRPN1 (NompC) channel agonism; HEK293 zebrafish TRPN1-YFP, Fluo-8 calcium fluorescence; 100% = response to 87 µM carbachol; activation, % at 3 µM; hit rate 0.18% among 220,000;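 active means activation above its plate's cutoff, the mean activation of test wells on that plate plus 3 SD, cut at about 19% in these data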;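 further: 0% = DMSO alone and 100% = 87 µM carbachol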
#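 System: zebrafish TRPN1-YFP in HEK293 cells / Dosing: 3 µM single point / Timing: dye loading 1 h at 37 °C, then 30 min room temperature / Signal: Fluo-8 calcium fluorescence, excitation 470-495 nm, emission 515-575 nm / Read-out basis: percent activation from peak over basal fluorescence ratio, control-normalized / Control set: high carbachol 87 µM, low DMSO alone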
# TAAR1 agonist: agonists of human TAAR1; Q96RJ0; hit rate 0.99% among 360,000; activation, % at 3 µM; CHO RD-HGA16 TAAR1, Fluo-8 calcium fluorescence; vehicle wells 0%, saturating PEA agonist 100%;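 active means activation above the mean activation of all test compounds in the run plus 3 SD, cut at about 38% in these data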
#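 Test system: RD-HGA16 (CHO) cells co-expressing Gα16 and hTAAR1 | Doses: Single dose, 3 µM | Schedule: 17-24 h seeding, 75 min 37 °C dye, 30 min RT | Evaluation: % activation from peak over basal fluorescence ratio, DMSO-to-PEA scaled | Technique: Kinetic Fluo-8 calcium fluorescence | Benchmarks: Low control DMSO, high control PEA (EC100)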
# TAAR1 ag confirm: confirmation of human TAAR1 agonists; shares compounds with TAAR1 agonist; activation, % at 3 µM; AID 651783; CHO RD-HGA16 TAAR1, Fluo-8 calcium fluorescence; scaled: DMSO 0%, maximal phenethylamine 100%; hit rate 82% among 2,400;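 active means activation above a cutoff set at the run's mean compound activation plus 3 SD, cut at about 39% in these data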
# Ga16 ag counter: nonselective agonist in parental cells, TAAR1 agonist counter-screen; CHO-Ga16 parental, Fluo-8 calcium fluorescence; normalized to maximal ATP response, DMSO zero; AID 651787; hit rate 50% among 2,400; shares compounds with TAAR1 agonist; activation, % at 3 µM;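 active means activation above the run cutoff, the mean activation over all tested wells plus 3 SD, cut at about 12% in these data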;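 further: 0% = DMSO wells and 100% = maximal ATP response on the peak over basal ratio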
# TAAR1 desens: counter-screen for human TAAR1 agonists: agonists that desensitize TAAR1 | hit rate 46% among 2,400 | inhibition, % at 3 µM | CHO RD-HGA16 hTAAR1, Fluo-8 calcium, beta-PEA response inhibition | shares compounds with TAAR1 agonist | AID 651951;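 active means inhibition above the run cutoff, the mean inhibition of all test compounds plus 3 SD, cut at about 49% in these data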;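 further: beta-PEA stimulus applied at its EC80; loss of beta-PEA calcium signal after compound pretreatment read as receptor desensitization; 0% = DMSO with beta-PEA at EC80 and 100% = DMSO alone without agonist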
# Ga16 antag count: nonselective Ga16 antagonism, counter-screen. shares compounds with TAAR1 agonist. CHO-Ga16 ATP-induced calcium, Fluo-8 fluorescence. inhibition, % at 3 µM. hit rate 39% among 2,400. AID 651952;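 active means inhibition above the plate's mean compound inhibition plus 3 SD, computed per plate, cut at about 22% in these data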;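 further: 0% = EC80 ATP with DMSO and 100% = DMSO wells without ATP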
# * marks the source's active call; other numbers are inactive results; · = no result shown.
SMILES,TRPML3 agonist,TAAR1 antagonist,GPR7 antagonist,LANA-H2A inh,zfTRPN1 agonist,TAAR1 agonist,TAAR1 ag confirm,Ga16 ag counter,TAAR1 desens,Ga16 antag count
COc1ccc(N2C(=O)CN(Cc3ccc(OC)c(OC)c3)C2=S)cc1,1,31,1,0,1,154*,13,3,3,7
Nc1nc(N)c(N=O)c(Nc2ccc(Cl)c(Cl)c2)n1,·,10,·,·,·,109*,136*,58*,71*,4
O=C(Nc1ccc(Cl)c(S(=O)(=O)N2CCCCC2)c1)c1ccco1,·,-3,·,3,·,4,·,·,·,·
N=C1N(/N=C/c2ccccc2)C(=Nc2ccccc2)C(=S)N1c1ccccc1,0,12,-10,-2,0,46*,4,-1,26,14
NC1=NC2(CCCCC2)N=C(Nc2ccc(Br)cc2)N1,0,18,-8,0,1,44*,69*,9,41,0
CSc1ccc(CN(C)C(=O)c2ccc(S(=O)(=O)Nc3c(C)n(C)n(-c4ccccc4)c3=O)cc2)cc1,·,-5,·,·,·,-3,·,·,·,·
N#C/C(=C\c1ccc(N2CCCCC2)o1)C(=O)Nc1cccc(Br)c1,14*,101*,11,1,20*,189*,93*,143*,87*,90*
NC(=NCCc1ccccc1)NC(=O)c1cc(Cl)ccc1O,·,77*,·,-3,·,90*,91*,4,94*,23*
OC(COc1c(F)cc(Br)cc1F)CN1CCc2ccccc2C1 (centres undefined),·,11,-10,2,·,55*,66*,0,17,10
C/C(=N\NC(=O)c1c(Cl)c(C)nn1C)c1ccc(NC(=O)c2ccncc2)cc1,0,-5,-3,1,-1,5,·,·,·,·
CC1(c2cccc(Br)c2)NC(=O)N(CC(=O)N2CCc3ccccc32)C1=O (centres undefined),·,7,·,·,·,6,·,·,·,·
CCOC(=O)NC(NC(=S)Nc1ccc(OCC)cc1)C(Cl)(Cl)Cl (centres undefined),1,-6,-8,·,2,4,·,·,·,·
CCCc1nc2ccccc2[nH]1,0,17,1,-3,0,11,·,·,·,·
CC1CN(S(=O)(=O)c2cc(C(=O)NCc3ccncc3)ccc2Cl)CC(C)O1 (centres undefined),·,-11,·,1,·,1,·,·,·,·
CC(=O)Nc1ccc(NC(=O)C(=O)NCC(c2ccco2)N2CCc3ccccc3C2)cc1 (centres undefined),·,16,·,-2,·,78*,93*,4,36,7
OC(c1ccccc1)(c1ccccc1)C1CCN(CCCOc2cccc(Cl)c2)CC1,·,50*,·,·,·,39*,42*,27*,48,49*
O=[N+]([O-])c1ccc(CNCc2cc(Cl)ccc2O)cc1,·,4,·,-2,·,51*,60*,20*,20,12
COc1ccc(C(=O)CC(=O)C(=O)Nc2cc(C)ccc2C)cc1,·,6,-5,3,·,5,·,·,·,·
COC(=O)[C@]1(C)N[C@H](CN(C)C(=O)Nc2ccc(C)cc2)[C@@H]2C(=O)N(Cc3ccccc3)C(=O)[C@@H]21,·,-35,·,-1,·,3,·,·,·,·
COc1ccc(CCNC2=NCCS2)cc1OC,0,-20,-2,0,-1,0,·,·,·,·
O=C(Cc1nnc(NC(=O)Nc2ccccc2)s1)Nc1ccccc1,0,43,-14,-1,3,52*,65*,2,70*,8
COc1cc2c(c(OC)c1OC)C1(CCCCC1)CC2NCC=C(C)C (centres undefined),·,0,·,·,·,50*,12,1,-10,1
O=c1c(O)c(-c2cccs2)oc2ccc(Cl)cc12,52*,110*,24*,2,49*,292*,152*,152*,89*,85*
CC(C)Oc1ccc(C(=O)Nc2ccc(S(=O)(=O)N3CCN(C)CC3)cc2)cc1,·,-29,6,-3,·,6,·,·,·,·
C[C@@H]1CCCCO[C@@H](CN(C)C(=O)Nc2ccc(C(F)(F)F)cc2)[C@@H](C)CN([C@H](C)CO)C(=O)c2cc(NS(=O)(=O)c3ccc(Cl)cc3)ccc2O1,·,4,·,·,·,2,·,·,·,·
SMILES,TRPML3 agonist,TAAR1 antagonist,GPR7 antagonist,LANA-H2A inh,zfTRPN1 agonist,TAAR1 agonist,TAAR1 ag confirm,Ga16 ag counter,TAAR1 desens,Ga16 antag count
O=[N+]([O-])c1ccc2nc(C(O)C(O)c3nc4ccc([N+](=O)[O-])cc4[nH]3)[nH]c2c1 (centres undefined),·,-19,4,3,·,0,·,·,·,·
COc1ccc(NS(=O)(=O)c2ccc(-n3nnc4ccccc43)c([N+](=O)[O-])c2)cc1,2,32,7,-7,8,52*,72*,39*,50*,40*
COc1ccc(CC(=O)NC(=S)Nc2cccc(CO)c2)cc1,·,0,·,5,·,79*,83*,55*,29,16
OCCCNCc1ccc(N(c2ccccc2)c2ccccc2)cc1,·,-3,5,-1,·,45*,73*,25*,27,16
COc1ccc(C(=O)/C=C2\Sc3ccccc3N2C)cc1,-1,-16,4,-4,-2,9,·,·,·,·
Cc1ccnc(SCC(=O)N2CCc3ccccc3C2)n1,0,-11,5,0,-1,4,·,·,·,·
CCOC(=O)N/N=C/c1cn(CCCOc2ccc(C)cc2)c2ccccc12,0,20,11,1,-2,1,·,·,·,·
CCNS(=O)(=O)c1ccc(NC(=S)NCc2ccco2)cc1,0,20,0,-4,0,4,·,·,·,·
CC1CCCN(CCOc2ccc(Br)cc2)C1 (centres undefined),0,-15,-6,0,-1,14,·,·,·,·
COc1cccc(Nc2nc(NCCO)c3ccccc3n2)c1,2,34,9,-2,-1,50*,80*,2,60*,2
Cc1cc(C)n2c(NC3CCCCC3)c(CC(C)C)nc2n1,·,-6,·,·,·,1,·,·,·,·
